FXIa inh – blocks human coagulation factor XIa protease activity | P03951 | purified FXIa, Boc-Glu-Ala-Arg-AMC fluorogenic substrate | inhibition, % at 5 µM | 0.14% of 220,000 active | AID 798;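 active = inhibition of at least 40%; inactive = inhibition below 40%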;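 also: fluorescence of freed AMC excited at 355 nm; 0% = enzyme without compound and 100% = no enzyme blank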
Target sequence (P03951 19-387 limits assumed): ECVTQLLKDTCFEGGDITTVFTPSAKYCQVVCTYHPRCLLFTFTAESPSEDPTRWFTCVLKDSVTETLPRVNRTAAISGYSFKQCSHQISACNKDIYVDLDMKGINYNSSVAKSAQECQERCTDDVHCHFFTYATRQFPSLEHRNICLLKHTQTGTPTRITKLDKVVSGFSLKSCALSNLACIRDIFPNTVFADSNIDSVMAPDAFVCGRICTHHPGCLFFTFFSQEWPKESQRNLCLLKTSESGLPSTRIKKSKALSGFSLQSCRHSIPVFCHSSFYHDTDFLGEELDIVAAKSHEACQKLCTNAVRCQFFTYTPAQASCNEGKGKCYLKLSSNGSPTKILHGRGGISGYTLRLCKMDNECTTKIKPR
Target sequence (P03951 388-625 limits assumed): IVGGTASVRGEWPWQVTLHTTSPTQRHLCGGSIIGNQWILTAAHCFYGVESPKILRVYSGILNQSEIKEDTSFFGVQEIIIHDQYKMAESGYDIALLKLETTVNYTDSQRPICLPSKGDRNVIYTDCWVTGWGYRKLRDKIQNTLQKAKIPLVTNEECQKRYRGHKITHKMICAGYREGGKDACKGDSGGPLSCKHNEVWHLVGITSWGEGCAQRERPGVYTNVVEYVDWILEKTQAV
hK5 inh – kallikrein 5 (human) inhibition; recombinant hK5, fluorogenic AMC substrate cleavage; inhibition, % at 5 µM; 0.59% of 210,000 active; AID 873;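 active = inhibition of 40% or more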;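 also: 0% = enzyme controls without compound and 100% = no-enzyme blanks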
Thrombin inh – blocks human thrombin protease activity. 0.26% of 220,000 active. P00734. AID 1046. inhibition, % at 5 µM. alpha-thrombin, Boc-VPR-AMC fluorogenic substrate cleavage;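 active = inhibition at or above 40%; inactive = inhibition below 40%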;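 also: 0% = enzyme with no compound and 100% = wells without enzyme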
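System – human alpha-thrombin · Medium – pH 7.5 Tris (50 mM) with NaCl 150 mM, Tween 20 0.05% · Compound – single-point dosing at 5 µM, 0.2% DMSO · Incubation – enzyme reaction carried out at room temperature · Technique – fluorescence of released AMC, ex 355 nm, em 460 nm · Read-out basis – % inhibition of thrombin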
FXIIa inh – factor XIIa (human) inhibition; purified FXIIa, Boc-QGR-AMC fluorogenic substrate, 2 h; AID 800; inhibition, % at 5 µM; 0.3% of 220,000 active; P00748; in the data active = inhibition above about 40%;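 also: 0% = enzyme with no compound and 100% = blank without enzyme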
m-calpain inh – calpain II (pig) inhibition; purified calpain II, fluorogenic peptide substrate, 30 min; inhibition, % at 16 µM; 0.37% of 220,000 active; AID 1236;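 active = inhibition above about 50%, limit read from the data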
Starred values were filed as active, the others as inactive. Shown are actives, neighbours in structure and some others; about 1.4% of the full set was active somewhere.

Screening Nc1nc(SCn2nnc3ccccc3c2=O)n[nH]1 returned FXIa inh 31, hK5 inh 19, Thrombin inh 16, FXIIa inh 40* and m-calpain inh 32.
CCc1cc(-c2[nH]ncc2-c2nc3ccccc3n2C)c(O)cc1O was read as FXIa inh 75*, hK5 inh 21, Thrombin inh 17, FXIIa inh 14 and m-calpain inh 20.
For Cc1ccccc1Nc1nnc(SCc2nc3ccccc3c(=O)[nH]2)s1 the results were FXIa inh -8, hK5 inh -21, Thrombin inh -3, FXIIa inh -8 and m-calpain inh 5.
`COCCn1c(SCC(=O)Nc2sc(C)c(C)c2C#N)nnc1-c1ccc(OC)cc1` gave FXIa inh -12, hK5 inh 128*, Thrombin inh 2, FXIIa inh -6 and m-calpain inh -6.
Screening O=C(NCCCCNC(=O)C1CCCC1)C1CCCC1 returned FXIa inh -14, hK5 inh -23, Thrombin inh 4, FXIIa inh 6 and m-calpain inh -6.
For CC(OC(=O)c1cc(=O)[nH]c2ccccc12)C(=O)c1ccccc1 (stereo unspecified) the results were FXIa inh -2, hK5 inh -2, Thrombin inh 3, FXIIa inh 3 and m-calpain inh -7.
`CC(=O)c1cccc(NC(=O)N2CCCC2C(=O)Nc2ccc3c(c2)OCO3)c1` (stereo unspecified) gave FXIa inh -6, hK5 inh 1, Thrombin inh -6, FXIIa inh 8 and m-calpain inh -4.
For CCN(CC(=O)NCc1ccc(Cl)cc1)C(=O)c1ccc(S(=O)(=O)N(C)C)cc1 the results were FXIa inh -2, hK5 inh 2, Thrombin inh 2, FXIIa inh 11 and m-calpain inh -17.
Screening Cc1occc1C(=O)Nc1cc(C(F)(F)F)ccc1Cl returned FXIa inh 15, hK5 inh 27, Thrombin inh 50*, FXIIa inh 27 and m-calpain inh 22.
For Cc1onc(-c2ccccc2)c1CNS(=O)(=O)c1ccccc1 the results were FXIa inh 3, hK5 inh -1, Thrombin inh -2, FXIIa inh 8 and m-calpain inh -21.
`C/C(=N/NC(=O)c1ccc(C)nc1)c1ccc2c(c1)CCCC2` gave FXIa inh -9, hK5 inh -1, Thrombin inh -2, FXIIa inh 1 and m-calpain inh -7.
For COc1ccc(-n2nc(C(=O)c3cccs3)cc(-c3nc4ccccc4[nH]3)c2=N)cc1 the results were FXIa inh 14, hK5 inh -19, Thrombin inh 57*, FXIIa inh 20 and m-calpain inh 6.
Cc1csc2ncnc(N3CCN(C(=O)Nc4ccc(OC(F)(F)F)cc4)CC3)c12 was read as FXIa inh 2, hK5 inh 3, Thrombin inh 1, FXIIa inh 8 and m-calpain inh 57*.
Screening N#Cc1nc(COc2ccc(Br)cc2)oc1NCCN1CCOCC1 returned FXIa inh 13, hK5 inh 45*, Thrombin inh 6, FXIIa inh -7 and m-calpain inh 10.
For Cc1oc2c(c1C(=O)c1ccc(Cl)cc1)C(=O)C(=O)c1ccccc1-2 the results were FXIa inh 6, hK5 inh -7, Thrombin inh 2, FXIIa inh 13 and m-calpain inh 62*.
Screening Cc1ccc(N=C2NC(=O)/C(=C/c3cn(C)c4ccccc34)S2)cc1C returned FXIa inh 20, hK5 inh 0, Thrombin inh 18, FXIIa inh 19 and m-calpain inh -45.
`CCc1nnc(NC(=O)CCC(=O)N2CCCC2)s1` gave FXIa inh -8, hK5 inh 54*, Thrombin inh 42*, FXIIa inh 28 and m-calpain inh 15.
For Cc1cccc(NC(=O)CN2C(=O)N/C(=C/c3cc(C)n(-c4ccncc4)c3C)C2=O)c1 the results were FXIa inh 19, hK5 inh -10, Thrombin inh 4, FXIIa inh 30 and m-calpain inh -13.
Screening CC(=O)Nc1ccc(NC(=O)CSc2ncnn2-c2ccccc2)cc1 returned FXIa inh 1, hK5 inh -3, Thrombin inh 2, FXIIa inh 43* and m-calpain inh 28.
Cc1cccc(C)c1NC(=S)N/N=C/c1c(Cl)cccc1Cl was read as FXIa inh 31, hK5 inh 23, Thrombin inh 50*, FXIIa inh 29 and m-calpain inh 24.
For Cc1ccc(-n2c(C)cc(C(=O)CSc3nncs3)c2C)cc1 the results were FXIa inh 7, hK5 inh 21, Thrombin inh 56*, FXIIa inh -5 and m-calpain inh 25.
CC(C)(C)c1ccc(/C=N/NC(=S)NCc2ccccc2)cc1 was read as FXIa inh 4, hK5 inh -9, Thrombin inh -8, FXIIa inh 7 and m-calpain inh -16.
`O=C(Nc1cccc(S(=O)(=O)N2CCOCC2)c1)c1ccc2ccccc2n1` gave FXIa inh 2, hK5 inh 3, Thrombin inh 0, FXIIa inh 7 and m-calpain inh 36.
For O=C(Nc1ccc(Cl)c(Cl)c1)C1CC(=O)N(c2ccc(Br)cc2)C1 (stereo unspecified) the results were FXIa inh 14, hK5 inh 29, Thrombin inh 49*, FXIIa inh 19 and m-calpain inh 24.
`O=C(Oc1cccc(-n2cnnn2)c1)c1ccco1` gave FXIa inh 35, hK5 inh 17, Thrombin inh 32, FXIIa inh 36 and m-calpain inh -11.
Cc1cc(C)c(S(=O)(=O)N2CCN(c3ccc([N+](=O)[O-])c(NCC4CCCO4)c3)CC2)c(C)c1 (stereo unspecified) was read as FXIa inh 3, hK5 inh 41*, Thrombin inh 23, FXIIa inh 18 and m-calpain inh 16.
O=C(CCn1c(=O)[nH]c2ccsc2c1=O)NCc1ccc(F)cc1 was read as FXIa inh 0, hK5 inh -1, Thrombin inh -5, FXIIa inh 9 and m-calpain inh 52*.
CCc1cc2c(=O)c(-c3nc(C)cs3)coc2cc1OC(C)C(=O)NCCO (stereo unspecified) was read as FXIa inh 10, hK5 inh -9, Thrombin inh -4, FXIIa inh 14 and m-calpain inh 55*.
Screening CCOC(=O)c1cc(CC)sc1NC(=O)c1ccc([N+](=O)[O-])c(N2CCOCC2)c1 returned FXIa inh 6, hK5 inh -5, Thrombin inh 0, FXIIa inh 12 and m-calpain inh 8.
CC(NC(=O)CCC(=O)c1ccc(F)cc1)C1CC2CCC1C2 (stereo unspecified) was read as FXIa inh -7, hK5 inh -6, Thrombin inh -5 and m-calpain inh 22.
c1nc(Nc2ccc(N3CCOCC3)cc2)c2ccsc2n1 was read as FXIa inh 4, hK5 inh 2, Thrombin inh -3, FXIIa inh 7 and m-calpain inh 9.
For OCCC1CN(Cc2nc3ccccc3[nH]2)CCN1C1CCCC1 (stereo unspecified) the results were FXIa inh 0, hK5 inh 2, Thrombin inh -9, FXIIa inh 10 and m-calpain inh -3.

Compound activity deposited in PubChem by several laboratories.
